Results from ChEMBL document CHEMBL2311318, “Lead optimization of a dihydropyrrolopyrimidine inhibitor against phosphoinositide 3-kinase (PI3K) to improve the phenol glucuronic acid conjugation” (Bioorg Med Chem Lett, 2013).

Tests used:
[1] = target: Phosphatidylinositol 4,5-bisphosphate 3-kinase catalytic subunit alpha isoform (Homo sapiens, UniProt P42336); assay: Inhibition of PI3Kalpha (unknown origin) using phosphatidylinositol 4,5-bisphosphate as substrate
Outline: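 Recombinant PI3Kα (p110α/p85α) activity was measured with the Adapta Universal Kinase Assay using PIP2:PS lipid substrate.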

[2] = tested on: PC-3; assay: Cytotoxicity against PTEN-deficient human PC3 cells assessed as growth inhibition after 96 hrs; format: functional, cell-based; conditions: PC-3, 96 h
Outline: (§1)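 KPL-4 breast, HCT116 colon and PC-3 prostate cancer cells were exposed to a range of compound concentrations for 96 h. Growth inhibition was read with Cell Counting Kit-8.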

[3] = Cytotoxicity against human KPL4 cells expressing PI3Kalpha H1047R mutant assessed as growth inhibition after 96 hrs; format: functional, cell-based; conditions: KPL4, 96 h; outline: as §1
[4] = AUC in BALB/c nu mouse at 10 mg/kg, iv; format: ADME, organism-based; parameters: dose 10 mg/kg, route intravenous; conditions: plasma
Outline: (§2)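 Female BALB/c-nu mice, n = 2 per group, dosed iv at 10 mg/kg or po at 100 mg/kg. Heparinized blood drawn at 0.08, 0.25, 2, 4, 7 and 24 h after iv dosing, and at 0.50, 2, 4, 7 and 24 h after po dosing. Plasma stored at -80 °C and assayed by LC–MS/MS. Parameters come from non-compartmental analysis and are the mean of two animals.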

[5] = Antitumor activity against human KPL4 cells expressing PI3Kalpha H1047R mutant xenografted in BALB nu/nu mouse assessed as tumor growth inhibition at 80mg/kg, po qd relative to control; format: functional; conditions: read-out: TGI
Outline: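 KPL-4 cells were injected orthotopically into the mammary fat pad of female BALB-nu/nu mice. Tumors were measured with a gauge twice weekly, with volume = length × width²/2. Once tumors reached about 200 mm³, mice were randomized (n = 5 per group) and treatment began.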

[6] = Half life in BALB/c nu mouse at 10 mg/kg, iv; format: ADME, organism-based; parameters: dose 10 mg/kg, route intravenous; conditions: in vivo; outline: as §2
[7] = Half life in BALB/c nu mouse at 100 mg/kg, po; format: ADME, organism-based; parameters: dose 100 mg/kg, route oral; conditions: in vivo; outline: as §2
[8] = Cmax in BALB/c nu mouse at 100 mg/kg, po; format: ADME, organism-based; parameters: dose 100 mg/kg, route oral; conditions: in vivo; outline: as §2
[9] = Half life in mouse liver microsomes at 5 uM in presence of UDPGA; format: ADME, Microsome
Outline: (§3)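 Human or mouse liver microsomes (1.0 mg protein/ml) were pretreated with 25 µg/ml alamethicin in 50 mM Tris-HCl, pH 7.5, at 4 °C for 30 min to release UGTs. Compound at 5 µM was then incubated with 2 mM UDPGA at 37 °C for 60 min. The reaction was quenched with three volumes of acetonitrile and centrifuged.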

[10] = Half life in human liver microsomes at 5 uM in presence of UDPGA; format: ADME, Microsome; outline: as §3
[11] = Half life in mouse liver microsomes at 1 uM in presence of NADPH; format: ADME, Microsome
Outline: (§4)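 Compound at 1 µM was incubated at 37 °C for 30 min with human or mouse liver microsomes (0.5 mg protein/ml) in 50 mM phosphate buffer, pH 7.4, with 1 mM NADPH. The reaction was quenched with three volumes of acetonitrile and centrifuged. Remaining compound in the supernatant was quantified by LC/MS.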

[12] = tested on: HCT-116; assay: Cytotoxicity against human HCT116 cells expressing PI3Kalpha H1047R mutant assessed as growth inhibition after 96 hrs; format: functional, cell-based; conditions: HCT-116, 96 h; outline: as §1
[13] = Apparent oral clearance in BALB/c nu mouse at 100 mg/kg; format: ADME, organism-based; parameters: dose 100 mg/kg, route oral; conditions: in vivo; outline: as §2
[14] = AUC in BALB/c nu mouse at 100 mg/kg, po; format: ADME, organism-based; parameters: dose 100 mg/kg, route oral; conditions: plasma; outline: as §2
[15] = Half life in human liver microsomes at 1 uM in presence of NADPH; format: ADME, Microsome; outline: as §4

Chain of Phosphatidylinositol 4,5-bisphosphate 3-kinase catalytic subunit alpha isoform (P42336 whole entry, canonical isoform): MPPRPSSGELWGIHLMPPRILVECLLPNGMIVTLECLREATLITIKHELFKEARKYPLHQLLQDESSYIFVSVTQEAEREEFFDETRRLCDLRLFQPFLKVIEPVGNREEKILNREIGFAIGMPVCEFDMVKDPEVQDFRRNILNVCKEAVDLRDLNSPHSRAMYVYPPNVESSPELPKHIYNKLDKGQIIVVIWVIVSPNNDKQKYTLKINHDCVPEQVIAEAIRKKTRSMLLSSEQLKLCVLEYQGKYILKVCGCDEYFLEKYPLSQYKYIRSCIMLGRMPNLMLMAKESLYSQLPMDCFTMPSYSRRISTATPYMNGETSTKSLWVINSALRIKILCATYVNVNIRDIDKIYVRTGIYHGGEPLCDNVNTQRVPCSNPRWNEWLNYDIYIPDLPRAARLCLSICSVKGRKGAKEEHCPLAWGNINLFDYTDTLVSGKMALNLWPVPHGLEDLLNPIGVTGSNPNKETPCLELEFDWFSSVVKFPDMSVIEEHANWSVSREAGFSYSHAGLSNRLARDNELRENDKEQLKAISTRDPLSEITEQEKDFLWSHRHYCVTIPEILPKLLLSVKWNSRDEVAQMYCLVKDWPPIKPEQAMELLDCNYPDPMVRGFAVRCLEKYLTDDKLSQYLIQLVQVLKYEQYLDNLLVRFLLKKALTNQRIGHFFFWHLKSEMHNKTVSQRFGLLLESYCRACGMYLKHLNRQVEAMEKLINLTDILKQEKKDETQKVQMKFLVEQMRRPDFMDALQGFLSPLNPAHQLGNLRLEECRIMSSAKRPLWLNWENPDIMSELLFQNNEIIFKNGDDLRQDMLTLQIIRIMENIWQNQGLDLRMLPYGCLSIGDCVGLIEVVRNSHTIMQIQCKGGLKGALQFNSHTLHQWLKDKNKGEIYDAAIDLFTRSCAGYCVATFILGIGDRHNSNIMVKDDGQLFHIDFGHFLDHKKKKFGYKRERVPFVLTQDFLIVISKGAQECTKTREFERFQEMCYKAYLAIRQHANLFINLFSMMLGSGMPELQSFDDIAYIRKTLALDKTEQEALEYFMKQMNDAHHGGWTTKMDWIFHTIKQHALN

SMILES	IC50 [1]	also measured
c1cc(-c2nc(N3CCOCC3)nc3c2CCN3c2ccncc2)c2[nH]ncc2c1	> 50000 nM	–
Cc1ccc(-c2nc(N3CCOCC3)nc3c2CCN3c2ccncc2)cc1O	> 50000 nM	–
c1cc(N2CCc3c(-c4ccc5cn[nH]c5c4)nc(N4CCOCC4)nc32)ccn1	> 50000 nM	–
Cc1c(O)cccc1-c1nc(N2CCOCC2)nc2c1CCN2c1ccncc1	> 50000 nM	–
Oc1cccc(-c2nc(N3CCOCC3)nc3c2CCN3c2ccc3ncccc3c2)c1	> 50000 nM	–
Nc1n[nH]c2cc(-c3nc(N4CCOCC4)nc4c3CCN4c3ccncc3)ccc12	> 50000 nM	–
Nc1ncc(-c2nc(N3CCOCC3)nc3c2CCN3c2cccnc2)cn1	–	IC50 [2]: 420 nM; IC50 [3]: 15 nM; AUC [4]: 4690 ng·h/mL; inhibition in vivo at 80 mg/kg [5]: 166%; half-life [6]: 10.3 h; half-life [7]: 6.58 h; Cmax [8]: 4190 ng/mL; half-life at 5 µM [9]: > 1 h; half-life at 5 µM [10]: > 1 h; half-life at 1 µM [11]: 1.05 h; IC50 [12]: 170 nM; CL/F [13]: 86.1 mL/min/kg; AUC [14]: 19400 ng·h/mL
Oc1cccc(-c2nc(N3CCOCC3)nc3c2CCN3c2ccncc2)c1	–	IC50 [2]: 140 nM; half-life at 5 µM [9]: 0.102 h; half-life at 1 µM [11]: 0.333 h; IC50 [12]: 720 nM
CNS(=O)(=O)c1cccc(-c2nc(N3CCOCC3)nc3c2CCN3c2ccncc2)c1	> 50000 nM	–
c1cc(N2CCc3c(-c4ccc5[nH]ncc5c4)nc(N4CCOCC4)nc32)ccn1	> 50000 nM	–
Oc1cccc(-c2nc(N3CCOCC3)nc3c2CCN3c2ccccn2)c1	> 50000 nM	–
c1cc(-c2nc(N3CCOCC3)nc3c2CCN3c2ccncc2)c2cn[nH]c2c1	> 50000 nM	–
O=C(O)c1cccc(-c2nc(N3CCOCC3)nc3c2CCN3c2ccncc2)c1	> 50000 nM	–

Continued by falling IC50 [1], values first:

IC50 [1]	SMILES	also measured
22600 nM	c1cc(-c2nc(N3CCOCC3)nc3c2CCN3c2ccncc2)ccn1	–
19000 nM	NC(=O)c1cccc(-c2nc(N3CCOCC3)nc3c2CCN3c2ccncc2)c1	–
3700 nM	Nc1cccc(-c2nc(N3CCOCC3)nc3c2CCN3c2ccncc2)c1	–
2400 nM	CNC(=O)c1cccc(-c2nc(N3CCOCC3)nc3c2CCN3c2ccncc2)c1	–
1700 nM	c1cncc(-c2nc(N3CCOCC3)nc3c2CCN3c2ccncc2)c1	–
1220 nM	Oc1cccc(-c2nc(N3CCOCC3)nc3c2CCN3c2ccccc2)c1	–
440 nM	c1cc(N2CCc3c(-c4cncnc4)nc(N4CCOCC4)nc32)ccn1	–
410 nM	COc1cccc(-c2nc(N3CCOCC3)nc3c2CCN3c2ccncc2)c1	–
230 nM	Cn1ccc(N2CCc3c(-c4cccc(O)c4)nc(N4CCOCC4)nc32)n1	–
200 nM	Oc1cccc(-c2nc(N3CCOCC3)nc3c2CCN3c2ccnc(O)c2)c1	–
170 nM	Cc1cc(N2CCc3c(-c4cccc(O)c4)nc(N4CCOCC4)nc32)ccn1	–
49 nM	Oc1cccc(-c2nc(N3CCOCC3)nc3c2CCN3c2nccs2)c1	–
26 nM	Nc1ncc(-c2nc(N3CCOCC3)nc3c2CCN3c2ccncc2)cn1	IC50 [2]: 120 nM; IC50 [3]: 29 nM; half-life at 5 µM [9]: > 1 h; half-life at 1 µM [15]: 2.12 h; half-life at 5 µM [10]: > 1 h; half-life at 1 µM [11]: 0.45 h; IC50 [12]: 91 nM
